A selection: hits, their analogues and other compounds. The true share with any hit is near 9.3%.
PostGolgi yeast – growth inhibition of a yeast mutant, post-Golgi transport screen. inhibition, % at 10 µM. 98,000 tested, 0.9% active. post-Golgi transport phenotypic cell assay. AID 739;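 also: yeast cells grown in 1536-well plates; yeast grown about 18 h at 30C before absorbance read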
Ecoli WT expand – growth inhibitors of E. coli BW25113 wild type; OD600 absorbance; 98,000 tested, 0.15% active; growth inhibition, % at 100 µM; AID 710;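 active = growth inhibition above about 50% at one test dose, limit read from the data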;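 also: growth measured after 20 h incubation at 37 °C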
DAT uptake mod – modulates human dopamine transporter uptake under cocaine. Q01959. 110,000 tested, 1.3% active. LLC-PK1 hDAT cells, [14C]-dopamine uptake with cocaine IC80; actives deviate in either direction. B-score at 10 µM;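 active = Z score or B-score, a plate-position-corrected score, falls beyond the plate's 99.7% confidence bounds, in either direction; inactive = both scores lie inside the 99.7% bounds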
tolC growth inh – E. coli tolC mutant growth inhibition | E. coli BW25113 tolC mutant growth, OD615 | growth inhibition, % at 10 µM (by protocol) | 65,000 tested, 2.2% active | AID 573;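 active = growth inhibition at or above a cutoff equal to the mean over every tested compound plus 3 SD, cut at about 60% in these data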;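 also: growth measured after 20 h incubation at 37 °C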
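Test system: E. coli BW25113 ΔtolC::kan bacteria; incubation: 37 °C, 20 h exposure; medium: LB broth supplemented with 50 µg/mL kanamycin; read-out basis: percent growth inhibition; signal: A615 absorbance measurement; compound: 10 µM final, single dose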
PostGolgi ctrl – inhibits growth of the yeast control strain. efflux-deficient yeast background strain, growth absorbance A615, 16 h. inhibition, % at 10 µM. 98,000 tested, 5% active. AID 738
D1 allo mod – D1 dopamine receptor (human) allosteric modulation | P21728 | HEK293 D1, CRE-luciferase, dopamine EC30 potentiation; actives deviate in either direction | B-score at 10 µM | 58,000 tested, 5.9% active | AID 641;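 active = luminescence count or its row- and column-corrected plate score outside the 99.7% band of the plate's sample wells, on either side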
Target sequence (P21728 whole entry, looked up): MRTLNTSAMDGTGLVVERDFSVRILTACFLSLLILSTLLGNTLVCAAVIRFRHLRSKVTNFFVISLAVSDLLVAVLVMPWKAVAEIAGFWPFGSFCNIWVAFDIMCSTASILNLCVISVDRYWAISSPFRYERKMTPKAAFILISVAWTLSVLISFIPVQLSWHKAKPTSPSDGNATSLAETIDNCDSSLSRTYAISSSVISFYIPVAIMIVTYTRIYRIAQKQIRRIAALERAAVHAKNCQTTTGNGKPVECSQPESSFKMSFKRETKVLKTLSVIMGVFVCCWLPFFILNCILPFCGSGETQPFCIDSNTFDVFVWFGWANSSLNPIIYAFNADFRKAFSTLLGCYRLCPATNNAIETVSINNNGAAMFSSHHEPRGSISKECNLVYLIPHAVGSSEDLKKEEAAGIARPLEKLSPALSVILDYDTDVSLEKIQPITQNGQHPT
Hits are given with their value; - = inactive; . = no result given; ! = not confirmed by another sample. Rule as the data show it, unless noted: active = inhibition above about 30%; inactive = the rest.

SMILES	PostGolgi yeast	Ecoli WT expand	DAT uptake mod	tolC growth inh	PostGolgi ctrl	D1 allo mod
Cc1c(C#N)c2ncn(Cc3ccccn3)c(=O)c2n1-c1ccccc1	-	-	-	.	-	.
Cc1cc(SCC#N)n2nc(C)c(-c3ccc(Cl)cc3)c2n1	-	-	-	.	-	.
Cc1ccc(NC(=O)CN2CCCN(S(=O)(=O)c3ccc(Br)s3)CC2)cc1	-	-	-	.	33.1	.
Cc1ccc(-c2nc(-c3ccccn3)no2)cc1	-	-	-	-	-	-7.6
Clc1ccc(CCNc2nc3ccccc3n3nnnc23)cc1	-	-	.	.	-	.
COc1ccccc1NC(=O)CN1C(=O)C2(OCCCO2)c2ccccc21	-	-	-	-	-	-2.64
Fc1ccc([C@@H]2CCNC[C@H]2COc2ccc3c(c2)OCO3)cc1	.	.	-3.66!	.	.	.
Cc1ccc(S(=O)(=O)/N=C(\CN2CCCCC2)N2CCOCC2)cc1	-	-	-	-	-	-
CC(=O)c1ccc(NC(=O)CCn2c(=O)oc3ccccc32)cc1	-	-	-	-	-	-
CCc1cccc(C)c1NC(=O)C1=C(C(=O)O)CCCC1	-	-	-	-	-	-
CCCCCCCCNc1ncnc2ccccc12	44.1	-	-	.	-	.
Cc1onc(-c2ccccc2Cl)c1C(=O)Nc1nnc(-c2ccc(F)cc2)s1	-	-	2.7	-	35	.
CCCCNC(=O)Cc1cc(=O)[nH]c(=O)[nH]1	.	.	-	.	.	.
O=C(CSc1ccc(-c2ccc(F)cc2)nn1)N1CCCCC1	-	-	-	-	-	-
C(=N\c1nccs1)/c1cccnc1	.	.	-	-	.	-
CC1CC(NC(=O)c2cnc3n(c2=O)CCS3)CC(C)(C)C1 (configuration not stated)	.	.	-2.6	-	.	-
N#CC1=C2SCC(O)(c3ccccc3)N2C(=O)CC1c1ccccc1 (configuration not stated)	41.4	-	-	-	-	.
CCCC1(C(=O)OCC)NC(c2ccc(N(C)C)cc2)C2C(=O)N(c3ccccc3)C(=O)C21 (configuration not stated)	-	-	-	-	-	-
COC(=O)c1nn(-c2ccc(Cl)cc2)c(=O)cc1Sc1ccccn1	-	-	-	.	-	.
CS(=O)(=O)N1CCN(c2ccccc2F)CC1	-	-	-	-	31	-
Cc1cccc(-c2c3c(=O)n(C)c(=O)n(C)c3c3c(C)cc(C)nn23)c1	.	.	.	-	.	3.6
Cc1nc(OCC(=O)c2ccc(Cl)cc2)c(C#N)c2c1COC(C)(C)C2	-	-	-	.	-	.
Cc1ccccc1NC(=S)NN1CCN(C)CC1	-	-	-	.	-	.
Cn1c(-c2ccc(F)cc2)cnc1SCC(=O)N1CCCCC1	-	-	-	-	-	-4.3
CCOc1ccc(-c2[nH]ncc2Oc2cccc(OC)c2)c(O)c1	85.7	-	-	98.6	75.1	.
SMILES	PostGolgi yeast	Ecoli WT expand	DAT uptake mod	tolC growth inh	PostGolgi ctrl	D1 allo mod
CS(=O)(=O)N(CC(=O)Nc1cccnc1)c1ccc2c(c1)OCO2	-	-	-	-	-	-
CCOc1ccc(CCNC(=O)C2CCC(=O)N2C2CCCCC2)cc1OCC (configuration not stated)	-	-	-	-	36.4	-
COc1ccccc1Cn1nnc2c(=O)[nH]c(C3CCN(C(=O)c4ccc(C)cc4)CC3)nc21	-	-	.	-	-	-
Cc1ccc(-c2noc(CCC(=O)NCc3ccc4c(c3)OCO4)n2)cc1	-	-	1.2	-	-	-
Cc1cccc(C)c1N1C(=O)C2ON(c3ccccc3)C(c3ccncc3)C2C1=O (configuration not stated)	101.9	-	-	-	90.6	.
CN1CCN(c2cc(-c3ccccc3)nc3cc(-c4ccc(F)cc4)nn23)CC1	-	-	-	.	72.8	.
CC(=O)C1C(c2ccccc2OC(F)F)NC(=O)NC1(O)C(F)(F)F (configuration not stated)	-	-	.	-	-	.
O=C(OCC(=O)N1CCN(C(=O)c2ccco2)CC1)c1ccccc1C(=O)c1ccccc1	-	-	-	-	-	-
Cc1onc(-c2c(Cl)cccc2Cl)c1C(=O)N1CCc2ccccc2C1	-	-	.	.	-	.
CCOc1cc2oc(=O)c3c(c2cc1Cl)CCC3	-	-	-	-	-	-
COC(=O)C1=C(C)N(C)C(C)=C(C(=O)OC)C1c1ccncc1	-	-	-	-	-	-
Cc1ccc(S(=O)(=O)Nc2cccc(-c3cn4ccsc4n3)c2)cc1	-	-	-	82.9	45.6	-
O=C(COc1ccc(S(=O)(=O)NC2CCCCC2)cc1Cl)Nc1ccc2c(c1)OCO2	-	-	-	.	42.6	.
Cc1sc2nc3n(c(=O)c2c1C)CCCCC3	.	.	-	.	.	.
CC1C/C(=N\NC(=S)NC(C)C)CC(C)(C)C1 (configuration not stated)	-	-	-	.	-	.
Cc1ccc(N2C(=O)C(c3c(C)[nH]n(-c4ccccc4)c3=O)(C(F)(F)F)C3=C2CC(C)(C)CC3=O)cc1 (configuration not stated)	-	-	-5.1	.	-	.
COc1ccc(-c2oc3ccc(-c4ccc5c(c4)OCO5)cc3c2-c2ccc(OC)nc2)cc1	.	.	-	.	.	.
COc1cccc(Oc2cn[nH]c2-c2ccc(OC)cc2O)c1	94.2	-	-	97.2	92.0	.
CCCNS(=O)(=O)c1ccc(OCC(=O)N2CCOCC2)cc1	.	.	-	.	.	.
Cc1ccc(-c2csc3ncnc(SCC(=O)NCc4ccc5c(c4)OCO5)c23)cc1	-	-	-	.	43	.
CCOC(=O)CCc1c(C)c2ccc(OCC(=O)N(CC)CC)c(C)c2oc1=O	-	-	2.7	-	-	-
Cc1ccc(S(=O)(=O)N2CCN(C(=O)CCC(=O)OCC(=O)Nc3cccc(C#N)c3)CC2)cc1	-	-	-	-	32	-
O=C(NCc1cccnc1)C1c2ccccc2C(=O)N1C1CCCCCCC1 (configuration not stated)	-	-	-	-	33.6	-
CC(C)COc1ccc(Cc2cnc(N)nc2N)cc1	-	66	-	.	-	.
Cc1ccc2c(CC(=O)Nc3ccc(N4CCN(C)CC4)cc3C)coc2c1	-	-	-	-	-	-4.7
Cc1ccc(-c2noc(CCC(=O)NCCCN3CCN(c4ccc(F)cc4)CC3)n2)cc1	-	-	-	-	-	-5
CCC1(C)Cc2c(sc3c2c(=O)n(C)c2nnc(SCC(=O)c4ccc(Cl)cc4)n32)CO1 (configuration not stated)	.	.	.	-	.	.
O=C(NCCCNc1ccc(C(F)(F)F)cc1[N+](=O)[O-])c1ccc(Cl)cc1	-	-	-	.	-	.
COC(=O)c1ccc(C(=O)OC)c(NC(=O)COC(=O)CC2CC3CCC2C3)c1 (configuration not stated)	-	-	-	.	33.0	.

Screening data as filed in PubChem.
